According to paper PMC2993511 (Biochemical pharmacology, 2010):
Entries after “also recorded” stand apart in the source; their conditions may differ.

Key:
Naïve CHO cells = test: [35S]GTPγS binding in naïve CHO cells; type: biochemical, Chinese hamster; conditions: not transfected with MOR or DOR, data not shown
Outline: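 Untransfected CHO cell membranes, a receptor-free control. Tested with 0.1 nM [35S]GTPγS and 3 μM GDP in HEPES pH 7.4 buffer at 30°C. Extract and DAMGO were added. Nonspecific binding was subtracted using 10 μM unlabeled GTPγS. Read-out was filtration plus scintillation counting.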

MOR [1] = molecular target: T1, MOR (Homo sapiens, UniProt P35372); test: Receptor binding assay, displacement of [3H]DAMGO
DOR [2] = molecular target: T2, DOR (Homo sapiens, UniProt P41143); test: Receptor binding assay, displacement of [3H]deltorphin
MOR [3] = molecular target: T1, MOR; test: [35S]GTPγS binding assay, CHO-MOR membranes; type: biochemical
Outline: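 Human MOR stably expressed in CHO cells (G418 selection); membranes homogenised on ice and spun at 20,000 g. 20 μg protein incubated with 0.1 nM [35S]GTPγS, 3 μM GDP, Mg2+ and Na+ in HEPES pH 7.4, 1 hr, 30°C. DAMGO was the positive control. Nonspecific binding was taken with 10 μM unlabeled GTPγS. Filter-bound radioactivity was counted and expressed as percent stimulation above basal.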

DOR [4] = molecular target: T2, DOR; test: [35S]GTPγS binding assay, CHO-DOR membranes; type: biochemical

T1 sequence (P35372 whole entry): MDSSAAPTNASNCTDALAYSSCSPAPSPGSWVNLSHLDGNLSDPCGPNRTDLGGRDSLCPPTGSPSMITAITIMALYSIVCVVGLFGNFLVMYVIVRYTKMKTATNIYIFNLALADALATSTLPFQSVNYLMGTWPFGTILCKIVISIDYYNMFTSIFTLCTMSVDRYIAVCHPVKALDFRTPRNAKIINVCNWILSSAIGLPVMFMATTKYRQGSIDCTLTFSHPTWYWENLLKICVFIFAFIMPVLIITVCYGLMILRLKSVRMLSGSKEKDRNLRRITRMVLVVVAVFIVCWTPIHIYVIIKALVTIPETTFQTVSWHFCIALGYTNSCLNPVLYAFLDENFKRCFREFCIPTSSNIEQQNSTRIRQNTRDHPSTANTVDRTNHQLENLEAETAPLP
T2 sequence (P41143 whole entry): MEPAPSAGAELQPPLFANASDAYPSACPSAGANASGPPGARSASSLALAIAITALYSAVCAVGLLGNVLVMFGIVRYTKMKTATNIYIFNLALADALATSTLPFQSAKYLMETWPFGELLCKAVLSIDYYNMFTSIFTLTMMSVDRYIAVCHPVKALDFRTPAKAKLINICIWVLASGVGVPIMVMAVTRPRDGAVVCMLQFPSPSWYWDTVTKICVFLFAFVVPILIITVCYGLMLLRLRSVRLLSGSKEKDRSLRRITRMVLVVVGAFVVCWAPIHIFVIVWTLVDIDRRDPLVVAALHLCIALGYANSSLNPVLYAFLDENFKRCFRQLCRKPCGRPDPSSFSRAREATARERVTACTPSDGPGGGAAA

Compound | IC50 (MOR [1]) | Ki (MOR [1]) | IC50 (DOR [2]) | Ki (DOR [2]) | other results
C=CCN1C[C@H](C)N([C@H](c2ccc(C(=O)N(CC)CC)cc2)c2cccc(OC)c2)C[C@H]1C [SNC-80] | – | – | – | – | stimulation of [35S]GTPγS binding in naïve CHO cells (Naïve CHO cells): not stimulated
O=c1cc(-c2ccc(O)cc2)oc2cc(O)cc(O)c12 [apigenin] | 35.8 ± 7.81 µM | 16.2 ± 3.16 µM | > 50 µM | – | –
COc1ccc(-c2oc3cc(OC)c(OC)c(O)c3c(=O)c2OC)cc1O [casticin] | 2.84 ± 0.707 µM | 1.14 ± 0.167 µM | 2.05 ± 0.631 µM | 1.29 ± 0.44 µM | activation of MOR (MOR [3]): did not activate; EC50 (DOR [4]): 15.3 ± 6.32 µM; Emax (DOR [4]; read-out: DOR Emax, stimulation of [35S]GTPγS binding): 74.6 ± 18.2%
COc1c(-c2ccc(O)cc2)oc2cc(O)cc(O)c2c1=O [isokaempferide] | – | – | 22.8 ± 14 µM | 12.9 ± 7.92 µM | affinity for MOR (MOR [1]): no significant affinity
O=c1cc(-c2ccc(O)c(O)c2)oc2cc(O)cc(O)c12 [luteolin] | 43.3 ± 13.2 µM | 13.4 ± 4.06 µM | 16.8 ± 4.87 µM | 9.53 ± 2.73 µM | –
N,N-diallyl-Tyr-Aib-Aib-Phe-Leu-OH [ICI 174,864, reference compound] | – | – | – | – | effect on casticin stimulated [35S]GTPγS binding (DOR [4]; casticin 10 and 50 μM, ICI 174,864 10 μM): inhibited; also recorded: blocked
[D-Ala^2,N-MePhe^4-Glyol^5]enkephalin [DAMGO] | – | – | – | – | stimulation of [35S]GTPγS binding in naïve CHO cells (Naïve CHO cells): not stimulated
